Results taken from PubChem BioAssay.
Active and inactive are the calls of the source.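 How the source made its calls, unless noted: active means viability at or below 10% of carrier control in both of two separate runs; inconclusive means viability at or below 10% in only one of the two runs; inactive means the rest.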

What was measured:
[1] = reducers of endogenous Her2 protein level, primary screen, SKBR3 breast tumor cells, AlphaScreen, ATP viability (AID 461;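 active means Her2 level under about 52% in both replicate screens, with viability over 70% of control, limit read from the data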;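 on Her2 level: lower value means less Her2 protein in the cells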;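 on viability: percent of carrier control wells set as 100% viability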); settings: 18-24 h, measured here: SKBR3 viability, ATP luminescence, at 10 µM
[2] = target: Receptor tyrosine-protein kinase erbB-2 (Homo sapiens) (UniProt P04626); experiment: as above; settings: 18-24 h, at 10 µM, stronger effect = lower value
Sequence of Receptor tyrosine-protein kinase erbB-2 (Homo sapiens) (P04626 whole entry, looked up): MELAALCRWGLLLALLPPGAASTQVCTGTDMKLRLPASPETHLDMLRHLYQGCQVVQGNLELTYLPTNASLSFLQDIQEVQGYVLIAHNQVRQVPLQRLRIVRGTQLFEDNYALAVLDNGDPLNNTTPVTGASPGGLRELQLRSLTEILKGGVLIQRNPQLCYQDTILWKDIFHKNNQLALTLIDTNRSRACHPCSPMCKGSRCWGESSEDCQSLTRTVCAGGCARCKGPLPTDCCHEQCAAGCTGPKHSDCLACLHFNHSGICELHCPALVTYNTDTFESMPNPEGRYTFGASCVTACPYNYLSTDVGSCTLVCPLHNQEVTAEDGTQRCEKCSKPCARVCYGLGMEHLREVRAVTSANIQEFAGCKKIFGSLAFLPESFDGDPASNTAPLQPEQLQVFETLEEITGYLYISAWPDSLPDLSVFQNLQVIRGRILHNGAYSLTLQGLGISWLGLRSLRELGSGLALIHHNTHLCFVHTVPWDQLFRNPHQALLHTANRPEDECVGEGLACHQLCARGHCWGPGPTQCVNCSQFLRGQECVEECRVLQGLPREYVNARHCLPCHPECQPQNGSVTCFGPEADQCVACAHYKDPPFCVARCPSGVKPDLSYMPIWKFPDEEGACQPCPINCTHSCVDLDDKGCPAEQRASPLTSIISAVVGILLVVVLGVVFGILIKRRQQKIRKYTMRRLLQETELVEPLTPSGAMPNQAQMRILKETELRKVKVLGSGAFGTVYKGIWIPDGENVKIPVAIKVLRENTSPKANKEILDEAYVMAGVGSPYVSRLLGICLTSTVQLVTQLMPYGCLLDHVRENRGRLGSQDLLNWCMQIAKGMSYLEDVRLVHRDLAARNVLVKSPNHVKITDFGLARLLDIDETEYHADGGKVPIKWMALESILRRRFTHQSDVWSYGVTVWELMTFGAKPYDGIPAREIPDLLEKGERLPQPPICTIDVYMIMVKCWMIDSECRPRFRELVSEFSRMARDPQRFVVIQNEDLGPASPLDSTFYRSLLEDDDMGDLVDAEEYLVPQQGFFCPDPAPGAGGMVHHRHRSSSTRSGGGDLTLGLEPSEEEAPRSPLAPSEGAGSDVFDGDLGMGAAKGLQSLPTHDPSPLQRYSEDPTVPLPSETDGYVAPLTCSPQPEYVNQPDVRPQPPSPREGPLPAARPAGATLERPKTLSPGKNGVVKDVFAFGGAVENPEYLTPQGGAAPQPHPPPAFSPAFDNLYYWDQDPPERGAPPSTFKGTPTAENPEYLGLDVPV

[3] = SK-BR-3 cell growth inhibitors, pilot screen, 24 h, human (AID 572); settings: SK-BR-3 viability, CellTiter-Glo luminescence, at 10 µM, stronger effect = lower value;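 further: compound exposure lasted between 18 and 24 h rather than exactly 24 h; 100% = carrier-treated control wells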
[4] = HUVEC growth inhibition – cell-based, human, primary screen (AID 575;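 active means viability at or below 30% in both replicate assays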;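 further: 100% = median of untreated cell wells with 0.1% DMSO on each plate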); settings: HUVEC proliferation, CellTiter-Glo luminescence, 72 h; at 10 µM; stronger effect = lower value
In short: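 Timing: 72 h treatment at 37 °C; material: HUVEC primary cells; technique: CellTiter-Glo luminescence measuring cellular ATP; controls: vehicle and MePR control wells; measure: percent of median DMSO-control luminescence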

[5] = growth inhibitors of H69AR lung tumor, primary screen, human, duplicate replicates (AID 580;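 active means viability at or under a set limit in both replicates, limit being median viability minus 3 SD, cut at about 48% in these data, passing the limit was not always enough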;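 further: 100% = mean luminescence of untreated wells and 0% = no signal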); settings: H69AR lung tumor cells viability, ATP luminescence, 72 h; at 10 µM; stronger effect = lower value
[6] = reversal of MRP1-mediated doxorubicin resistance, pilot screen, H69AR cells, doxorubicin co-treatment (AID 601;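 active means viability loss from added drug above about 55%, and viability with drug at most 40%, in both replicates, limit read from the data, passing the limit was not always enough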); settings: CellTiter-Glo, 72 h, at 10 µM; for differential viability (reversal): stronger effect = higher value
[7] = 384-well plate pilot, post-Golgi transport modulator project, inhibition of yeast transport mutant growth (AID 636; in the data active means inhibition above about 31%); settings: absorbance 615 nm, about 18 h, stronger effect = higher value
[8] = growth suppression of yeast trafficking mutant, preliminary HTS, modulators of trafficking downstream of Golgi apparatus project, 1536-format plate, OD 615 nm (AID 637; in the data active means inhibition above about 30%); settings: yeast transport mutant growth, absorbance 615 nm, 18 h; stronger effect = higher value
[9] = H69AR cells + 2 uM doxorubicin, measured here: viability with 2 uM doxorubicin, stronger effect = lower value
[10] = H69AR cells, compound alone cytotoxicity

SMILES	viability [1] [%]	Her2 level [2]	viability [3]	viability [4]	viability [5]	differential viability (reversal) ([6]; H69AR cells + 2 uM doxorubicin)	viability [6, 9] [%]	viability [6, 10] [%]	inhibition [7]	inhibition [8]
CC(C)OC(=O)c1cc(=O)[nH]c2ccccc12	128	79% (inactive)	128% (inactive)	95.7% (inactive)	102% (inactive)	21.9% (inactive)	80.7	102	-2.47% (inactive)	-2.22% (inactive)
O=S1(=O)CC(N2CCOCC2)c2ccccc21 (stereo not given)	95	98% (inactive)	95% (inactive)	92.2% (inactive)	103% (inactive)	4.56% (inactive)	98.1	103	0.27% (inactive)	-9.52% (inactive)
O=C(CCSc1nnc(-c2ccncc2)o1)Nc1ccccc1	90.5	80.5% (inactive)	90.5% (inactive)	108% (inactive)	100% (inactive)	10.3% (inactive)	89.8	100	-0.79% (inactive)	5.27% (inactive)
CCOC(=O)N1CCN(C(=O)c2ccc3nc4cc(Cl)ccc4c(=O)n3c2)CC1	91	95% (inactive)	91% (inactive)	96% (inactive)	91.1% (inactive)	2.21% (inactive)	88.8	91.1	-3.07% (inactive)	2.1% (inactive)
COc1ccc(C2N(C(=O)c3ccccc3)CCN2C(=O)c2ccccc2)cc1	114	103% (inactive)	114% (inactive)	113% (inactive)	103% (inactive)	2.48% (inactive)	100	103	-1.04% (inactive)	5.41% (inactive)
CCCCNC(=O)CN(C1CCCCC1)S(C)(=O)=O	104	107% (inactive)	104% (inactive)	101% (inactive)	103% (inactive)	11% (inactive)	92.4	103	-4.47% (inactive)	-0.16% (inactive)
O=c1ccc2cc3c([nH]c4ccc(Br)cc43)oc-2c1O	146	87% (inactive)	146% (inactive)	91.7% (inactive)	78.3% (inactive)	-3.78% (inactive)	82.1	78.3	-4.16% (inactive)	-3.81% (inactive)
CCOC(=O)c1ccc(-n2c(=O)[nH]c3ccccc3c2=O)cc1	102	120% (inactive)	102% (inactive)	105% (inactive)	93.1% (inactive)	2.73% (inactive)	90.4	93.1	3.07% (inactive)	-2.74% (inactive)
Cc1nc2ccc(NC(=O)N3CCSCC3)cc2s1	89.5	107% (inactive)	89.5% (inactive)	108% (inactive)	94.3% (inactive)	-5.83% (inactive)	100	94.3	1.84% (inactive)	8.89% (inactive)
CCCCOCP(=O)(CCCC)COCCCC	92.5	91.5% (inactive)	92.5% (inactive)	95.3% (inactive)	94.1% (inactive)	5.32% (inactive)	88.8	94.1	-3.12% (inactive)	-0.98% (inactive)
O=C(CCN1C(=O)C2C3C=CC(C3)C2C1=O)NC1CCCc2ccccc21 (stereo not given)	81	90.5% (inactive)	81% (inactive)	76.7% (inactive)	94.2% (inactive)	6.45% (inactive)	87.7	94.2	-1.89% (inactive)	5.57% (inactive)
Cc1cc(=O)n(C)c(=O)n1CCCNc1ccccc1	82	115% (inactive)	82% (inactive)	83.7% (inactive)	99.9% (inactive)	11.4% (inactive)	88.5	99.9	0% (inactive)	-5% (inactive)
CCC(C)Nc1nc2c(c(=O)n(C)c(=O)n2C)n1Cc1ccc(F)cc1 (stereo not given)	90.5	86.5% (inactive)	90.5% (inactive)	88.6% (inactive)	83.3% (inactive)	-14.3% (inactive)	97.6	83.3	-5.27% (inactive)	5.08% (inactive)
CCCNS(=O)(=O)c1ccc(OCC(=O)NCc2ccc3c(c2)OCO3)cc1	105	89.5% (inactive)	105% (inactive)	88.2% (inactive)	94.1% (inactive)	4.96% (inactive)	89.1	94.1	-6.05% (inactive)	11% (inactive)
CCOC(=O)c1oc2ccccc2c1CSc1nnnn1-c1ccc(OC)cc1	82.5	69% (inactive)	82.5% (inactive)	77.4% (inactive)	75% (inactive)	1.07% (inactive)	73.9	75	-4.8% (inactive)	0.16% (inactive)
CC(=O)c1cccc(-n2nnnc2SCC(=O)N2CCCC2)c1	93.5	88% (inactive)	93.5% (inactive)	83.1% (inactive)	87.9% (inactive)	-2.82% (inactive)	90.7	87.9	-3.55% (inactive)	-7.5% (inactive)
O=C(O)CCc1ccc(-c2cccs2)n1CCC(=O)O	108	86.5% (inactive)	108% (inactive)	107% (inactive)	85.8% (inactive)	1.25% (inactive)	84.6	85.8	-2.24% (inactive)	-1.64% (inactive)
CS(=O)(=O)Nc1ccc(C(=O)NCCc2ccccc2)cc1	96.5	94.5% (inactive)	96.5% (inactive)	102% (inactive)	98.3% (inactive)	12.9% (inactive)	85.4	98.3	-3.47% (inactive)	-3.55% (inactive)
CCc1ccc(CNCc2cccnc2)cc1	91	100% (inactive)	91% (inactive)	91.2% (inactive)	92.4% (inactive)	6.96% (inactive)	85.4	92.4	-1.82% (inactive)	-2% (inactive)
O=C(c1cccc2ccccc12)N1CCC(N2CCN(c3ccccc3)CC2)CC1	84	90.5% (inactive)	84% (inactive)	81.7% (inactive)	88% (inactive)	-4% (inactive)	92	88	-1.97% (inactive)	-4.43% (inactive)
Cc1cc(C(=O)NCc2ccc(S(N)(=O)=O)cc2)cs1	84.5	87.5% (inactive)	84.5% (inactive)	105% (inactive)	104% (inactive)	13% (inactive)	90.7	104	-5.73% (inactive)	4.1% (inactive)
O=C(CCCn1ncn2c(cc3occc32)c1=O)N1CCc2ccccc2C1	126	90.5% (inactive)	126% (inactive)	83.8% (inactive)	84.7% (inactive)	-5.79% (inactive)	90.5	84.7	-4.21% (inactive)	-6.73% (inactive)
Cc1cc(NCCN(C)C)n2nc(-c3cccs3)cc2n1	90	107% (inactive)	90% (inactive)	102% (inactive)	92.6% (inactive)	10.5% (inactive)	82.1	92.6	-4.8% (inactive)	-2.62% (inactive)
Cc1cc(C)c(S(=O)(=O)Nc2cccnc2)c(C)c1	100	91% (inactive)	100% (inactive)	105% (inactive)	97.8% (inactive)	8.71% (inactive)	89.1	97.8	-4.93% (inactive)	-0.16% (inactive)
CCCN(CCC)S(=O)(=O)c1ccc(NS(C)(=O)=O)cc1	110	124% (inactive)	110% (inactive)	98.2% (inactive)	105% (inactive)	6.41% (inactive)	99	105	-1.18% (inactive)	-5.83% (inactive)
O=C(C1CCCN(S(=O)(=O)c2cnc[nH]2)C1)N1CCN(c2ccc(Cl)cc2)CC1 (stereo not given)	85.5	93% (inactive)	85.5% (inactive)	110% (inactive)	111% (inactive)	14.8% (inactive)	96	111	-0.13% (inactive)	-4.92% (inactive)
CCOC(=O)c1ccc(NC(=O)CSc2n[nH]c(-c3ccncc3)n2)cc1	87.5	102% (inactive)	87.5% (inactive)	80% (inactive)	87.7% (inactive)	-1.68% (inactive)	89.4	87.7	-3.11% (inactive)	1.27% (inactive)
O=C(CCN1CCN(C(=O)c2ccco2)CC1)Nc1ccc(F)cc1	97.5	95% (inactive)	97.5% (inactive)	99.8% (inactive)	97% (inactive)	6.06% (inactive)	90.9	97	-4.93% (inactive)	2.95% (inactive)
COc1ccc(-c2cc(C(=O)N3CCN(Cc4ccccc4)CC3)no2)cc1OC	99	64.5% (inactive)	99% (inactive)	81.5% (inactive)	98.5% (inactive)	20.8% (inactive)	77.8	98.5	-5.68% (inactive)	9% (inactive)
